Calls of active or inactive are those of the source.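 The calls were made as follows, unless noted: active = GFP response above 150% of the DMSO level; inconclusive = fewer than 70 events counted for a yeast strain; inactive = the rest.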

The nature of assay [1]: hit retest on RPL19A-GFP reporter strain – cell-based, S. cerevisiae, flow cytometry, cherry picks, mother/daughter gates, confirmation (AID 2270;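 active = GFP response below 50% of the DMSO control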). The conditions noted are these: 3 h, at 10 µM, stronger effect = lower value, 100 = same GFP as DMSO wells. A general note: In flow cytometry, cells or beads pass a laser one at a time.
Assay [2] can be described thus: yeast TOR pathway reporter LAP4-GFP change – cell-based, cherry picks, flow cytometry, mother/daughter gates, confirmation (AID 2271;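 active = GFP response above 150% of the DMSO control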;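 also: ratio of sample to DMSO plate mean so 100% equals DMSO level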). The conditions noted are these: S. cerevisiae LAP4-GFP strain, 3 h, at 10 µM, stronger effect = higher value, 100 means same as DMSO control. The essentials: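 Material – Alexa Fluor 633-labelled Saccharomyces cerevisiae GFP-fusion strain, single-plex · Incubation – compound exposure 3 h at 30 °C, end-over-end rotation · Measured by – GFP by flow cytometry · Measure – median GFP fluorescence as percent of plate-mean DMSO wells · Control set – positive rapamycin (400 ng/mL), negative DMSO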

Assay [3] is described as follows: TOR pathway reporter MEP2-GFP, retest of hits – S. cerevisiae, flow cytometry GFP, cherry picks, confirmation (AID 2272;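 active = GFP response above 150% of the DMSO control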;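 also: ratio of well signal to plate DMSO mean so 100% equals DMSO level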). The conditions noted are these: S. cerevisiae MEP2-GFP strain, 3 h, at 10 µM, stronger effect = higher value.
Assay [4] is described as follows: yeast AGP1-GFP fluorescence change, single-dose – cell-based, flow cytometry, S. cerevisiae, cherry picks, confirmation (AID 2273).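 Also: median GFP channel fluorescence over the whole cell population gate.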 The following applies: S. cerevisiae AGP1-GFP strain, 3 h, at 10 µM.
Assay [5] in a line: TOR pathway CIT2 reporter hit retest – S. cerevisiae, GFP fusion, cherry picks, mother/daughter gates, confirmation (AID 2274). The following applies: S. cerevisiae CIT2-GFP strain, flow cytometry, 3 h, at 10 µM, stronger effect = higher value.
[6] abbreviates: measured here: daughter cell gate.
Where [7] appears, read: measured here: mother cell gate.
Setting [8] is: measured here: daughter cell gate response.
Setting [9] is: measured here: mother cell gate response.

For `COc1cc(NC(=O)c2ccccc2[N+](=O)[O-])ccc1NC(=O)c1cc2ccccc2o1`, the GFP response vs DMSO in assay [1] was 101% (inactive); in assay [1] (setting [6]), 99.1%; in assay [1] (setting [7]), 101%; in assay [3] it was 103% (inactive). For the same molecule, the GFP response relative to DMSO in assay [2] was 97% (inactive); in assay [2] (setting [8]), 97.5%; in assay [2] (setting [9]), 97.3%. Moreover, the GFP response, % of DMSO in assay [4] is 101% (inactive); in assay [5] it was 97.3% (inactive); in assay [5] (setting [6]), 97.4%; in assay [5] (setting [7]), 95.6%.

Take `CN1CC(=O)NC1=NC(=O)C12CC3CC(CC(C3)C1)C2`: the GFP response vs DMSO in assay [1] was 95% (inactive); in assay [1] (setting [6]) it was 93.9%; in assay [1] (setting [7]), 96%; in assay [3], 97.5% (inactive). Also, the GFP response relative to DMSO was 102% (inactive) in assay [2], 97.9% in assay [2] (setting [8]) and 103% in assay [2] (setting [9]). In addition, the GFP response, % of DMSO is 92.3% (inactive) in assay [4], 93.5% (inactive) in assay [5], 94.6% in assay [5] (setting [6]) and 92.1% in assay [5] (setting [7]).

As to `O=C1C2C3C=CC(C4CC34)C2C(=O)N1/N=C/c1ccc([N+](=O)[O-])o1` (stereo unspecified), the GFP response vs DMSO was 101% (inactive) in assay [1], 105% in assay [1] (setting [6]), 95.8% in assay [1] (setting [7]) and 106% (inactive) in assay [3]. Further, the results for the GFP response relative to DMSO in assay [2], in assay [2] (setting [8]) and in assay [2] (setting [9]) were 129% (inactive), 122% and 120%, respectively. Further, the GFP response, % of DMSO in assay [4] is 101% (inactive); in assay [5], 107% (inactive); in assay [5] (setting [6]), 112%; in assay [5] (setting [7]) it was 100%.

With `CCOc1cc(C)c(S(=O)(=O)N2CCCC2)cc1C`, the GFP response vs DMSO in assay [1] is 90% (inactive); in assay [1] (setting [6]), 83.8%; in assay [1] (setting [7]), 91.1%; in assay [3], 92.6% (inactive). For the same molecule, the results for the GFP response relative to DMSO in assay [2], in assay [2] (setting [8]) and in assay [2] (setting [9]) were 137% (inactive), 128% and 145%, respectively. Further, the GFP response, % of DMSO was 94.5% (inactive) in assay [4], 78.5% (inactive) in assay [5], 72.1% in assay [5] (setting [6]) and 80.9% in assay [5] (setting [7]).

For the molecule `O=C(COC(=O)c1n[nH]c2ccccc12)c1cc(F)ccc1F`, the GFP response vs DMSO in assay [1] is 99.5% (inactive); in assay [1] (setting [6]), 99%; in assay [1] (setting [7]) it was 101%; in assay [3], 97.8% (inactive). Moreover, the GFP response relative to DMSO in assay [2] was 97.4% (inactive); in assay [2] (setting [8]), 98.7%; in assay [2] (setting [9]), 98.3%. Moreover, the GFP response, % of DMSO in assay [4] is 97.6% (inactive); in assay [5], 97.8% (inactive); in assay [5] (setting [6]), 96.5%; in assay [5] (setting [7]), 99.8%.

For the molecule `Cc1cc(S(=O)(=O)c2ccc([N+](=O)[O-])cn2)ccc1Br`, the GFP response vs DMSO in assay [1] was 87.9% (inactive); in assay [1] (setting [6]), 89.9%; in assay [1] (setting [7]), 82.2%; in assay [3] it was 114% (inactive). In addition, the GFP response relative to DMSO in assay [2] was 143% (inactive); in assay [2] (setting [8]), 118%; in assay [2] (setting [9]), 156%. Also, the GFP response, % of DMSO in assay [4] was 113% (inactive); in assay [5] it was 120% (inactive); in assay [5] (setting [6]), 138%; in assay [5] (setting [7]), 103%.

Regarding `O=C(O)c1ccccc1C(=O)Nc1ccccc1`, the GFP response vs DMSO is 101% (inactive) in assay [1], 101% in assay [1] (setting [6]), 99.5% in assay [1] (setting [7]) and 96.8% (inactive) in assay [3]. Moreover, the figures for the GFP response relative to DMSO in assay [2], in assay [2] (setting [8]) and in assay [2] (setting [9]) were 94.4% (inactive), 92.6% and 95.2%, respectively. Besides, the GFP response, % of DMSO in assay [4] is 104% (inactive); in assay [5], 102% (inactive); in assay [5] (setting [6]), 101%; in assay [5] (setting [7]) it was 101%.

Take `O=[N+]([O-])c1cc(F)c2cccnc2c1O`: the GFP response vs DMSO in assay [1] is 98.7% (inactive); in assay [1] (setting [6]), 93.3%; in assay [1] (setting [7]), 96.7%; in assay [3], 126% (inactive). The GFP response relative to DMSO is 219% (active) in assay [2], 176% in assay [2] (setting [8]) and 204% in assay [2] (setting [9]). Further, the GFP response, % of DMSO was 125% (inactive) in assay [4], 107% (inactive) in assay [5], 101% in assay [5] (setting [6]) and 104% in assay [5] (setting [7]).

Turning to `CC1=NNC(=O)/C1=C\c1cn(-c2ccccc2)nc1-c1ccccc1`, the GFP response vs DMSO in assay [1] is 98% (inactive); in assay [1] (setting [6]), 82.8%; in assay [1] (setting [7]), 95.5%; in assay [3] it was 110% (inactive). Further, the values for the GFP response relative to DMSO in assay [2], in assay [2] (setting [8]) and in assay [2] (setting [9]) were 242% (active), 164% and 236%, respectively. In addition, the GFP response, % of DMSO in assay [4] was 124% (inactive); in assay [5], 115% (inactive); in assay [5] (setting [6]) it was 93.7%; in assay [5] (setting [7]) it was 104%.

Turning to `COc1ccc(CCNC2=C(Cl)C(=O)N(CCc3ccccc3)C2=O)cc1OC`, the GFP response vs DMSO in assay [1] was 101% (inactive); in assay [1] (setting [6]), 102%; in assay [1] (setting [7]) it was 102%; in assay [3], 102% (inactive). Further, the GFP response relative to DMSO in assay [2] was 103% (inactive); in assay [2] (setting [8]), 105%; in assay [2] (setting [9]), 103%. In addition, the GFP response, % of DMSO in assay [4] is 97.4% (inactive); in assay [5], 107% (inactive); in assay [5] (setting [6]), 99.7%; in assay [5] (setting [7]) it was 103%.

Consider `CCN(CC)c1ccc(/C=C/c2ccc3ccc(OC)cc3[n+]2CC)cc1`, for which the GFP response vs DMSO in assay [1] is 102% (inactive); in assay [1] (setting [6]), 101%; in assay [1] (setting [7]), 101%; in assay [3] it was 133% (inactive). Also, the GFP response relative to DMSO in assay [2] was 117% (inactive); in assay [2] (setting [8]), 113%; in assay [2] (setting [9]), 119%. The GFP response, % of DMSO in assay [4] was 98.9% (inactive); in assay [5], 107% (inactive); in assay [5] (setting [6]), 110%; in assay [5] (setting [7]), 104%.

In the case of `COc1ccc(NC(=O)C2C3C=CC(C3)C2C(=O)NCc2ccco2)c(OC)c1` (stereo unspecified), the GFP response vs DMSO was 97.6% (inactive) in assay [1], 94.4% in assay [1] (setting [6]), 93.3% in assay [1] (setting [7]) and 101% (inactive) in assay [3]. Also, the GFP response relative to DMSO in assay [2] is 100% (inactive); in assay [2] (setting [8]), 96%; in assay [2] (setting [9]) it was 94.4%. The GFP response, % of DMSO was 103% (inactive) in assay [4], 98.6% (inactive) in assay [5], 95.8% in assay [5] (setting [6]) and 96% in assay [5] (setting [7]).

Take `N#C/C(=C\c1c(N2CCCCCC2)nc2ccccn2c1=O)C(=O)NC1CCS(=O)(=O)C1` (stereo unspecified): the GFP response vs DMSO was 99.9% (inactive) in assay [1], 101% in assay [1] (setting [6]), 99.7% in assay [1] (setting [7]) and 116% (inactive) in assay [3]. Also, the GFP response relative to DMSO was 105% (inactive) in assay [2], 107% in assay [2] (setting [8]) and 103% in assay [2] (setting [9]). Besides, the GFP response, % of DMSO in assay [4] was 98.7% (inactive); in assay [5], 109% (inactive); in assay [5] (setting [6]), 111%; in assay [5] (setting [7]), 108%.

`CCOc1ccc(C(=O)/C=C/c2ccccc2C(F)(F)F)cc1`: the GFP response vs DMSO was 98.2% (inactive) in assay [1], 96.9% in assay [1] (setting [6]), 99% in assay [1] (setting [7]) and 100% (inactive) in assay [3]. For the same molecule, the results for the GFP response relative to DMSO in assay [2], in assay [2] (setting [8]) and in assay [2] (setting [9]) were 97.9% (inactive), 99.2% and 96.1%, respectively. Besides, the GFP response, % of DMSO is 99.1% (inactive) in assay [4], 104% (inactive) in assay [5], 105% in assay [5] (setting [6]) and 103% in assay [5] (setting [7]).

Turning to `CCCc1[nH]nc2c1C(c1cc(OC)ccc1F)C(C#N)=C(N)O2` (stereo unspecified), the GFP response vs DMSO was 98% (inactive) in assay [1], 99.3% in assay [1] (setting [6]), 97.7% in assay [1] (setting [7]) and 96.8% (inactive) in assay [3]. For the same molecule, the values for the GFP response relative to DMSO in assay [2], in assay [2] (setting [8]) and in assay [2] (setting [9]) were 101% (inactive), 101% and 100%, respectively. The GFP response, % of DMSO in assay [4] is 101% (inactive); in assay [5], 105% (inactive); in assay [5] (setting [6]) it was 103%; in assay [5] (setting [7]), 104%.

As for `O=[N+]([O-])c1cc(CN2CCN(c3ccccc3)CC2)c(O)c2ncccc12`, the GFP response vs DMSO in assay [1] was 76.4% (inactive); in assay [1] (setting [6]), 108%; in assay [1] (setting [7]), 59.5%; in assay [3], 114% (inactive). Besides, the GFP response relative to DMSO is 161% (active) in assay [2], 138% in assay [2] (setting [8]) and 165% in assay [2] (setting [9]). Besides, the GFP response, % of DMSO in assay [4] is 78.8% (inactive); in assay [5] it was 97.3% (inactive); in assay [5] (setting [6]), 106%; in assay [5] (setting [7]) it was 88.2%.

The values above are taken from PubChem BioAssay.
